Laboratory results taken from paper PMC2670241 (Journal of neurochemistry, 2009).

Assays:
[1] = test system: oocytes expressing Gαolf and CFTR, but no receptor; assay: Control oocytes expressing Gαolf and CFTR, but no receptor; format: cell-based, Xenopus laevis; conditions: 100 μM, 15 sec application
Method in brief: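 Xenopus oocytes were defolliculated with collagenase B for 2 h at room temperature and injected with human Gαolf (10 ng) and CFTR (1 ng) cRNA in 23 nl water, with no receptor. Under voltage clamp in ND96 (pH 7.5), test compounds from 1 M DMSO stocks, diluted in ND96, were applied for 15 sec. 1 mM IBMX served as receptor-independent CFTR activator. Read-out was current.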

MOR174-9 (mOR-EG) [2] = molecular target: T1, MOR174-9 (mOR-EG) (Mus musculus, UniProt Q920P2); format: cell-based; conditions: each at 100 μM, 15 sec application
T1 sequence (Q920P2 1-313): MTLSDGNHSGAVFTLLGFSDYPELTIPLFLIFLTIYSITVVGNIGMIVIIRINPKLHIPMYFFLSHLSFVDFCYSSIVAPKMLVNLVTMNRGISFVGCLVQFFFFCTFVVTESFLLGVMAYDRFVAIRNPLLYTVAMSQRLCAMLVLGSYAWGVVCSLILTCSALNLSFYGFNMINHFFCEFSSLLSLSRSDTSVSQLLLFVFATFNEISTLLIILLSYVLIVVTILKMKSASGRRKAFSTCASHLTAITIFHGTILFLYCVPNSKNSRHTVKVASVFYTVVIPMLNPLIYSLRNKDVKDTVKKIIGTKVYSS

MOR23-1 = MOR23-1 (Mus musculus, UniProt Q8VG01); format: cell-based; conditions: read-out: Response normalized to the response of the same oocyte to 100 μM nonanoic acid
MOR32-11 = MOR32-11 (Mus musculus, UniProt Q8VF06); format: cell-based; conditions: for activation / activation at 3 µM / activation at 10 µM / activation at 30 µM: read-out: Response normalized to the response of the same oocyte to 100 μM nonanoic acid
Sequence of MOR32-11 (Q8VF06 1-312): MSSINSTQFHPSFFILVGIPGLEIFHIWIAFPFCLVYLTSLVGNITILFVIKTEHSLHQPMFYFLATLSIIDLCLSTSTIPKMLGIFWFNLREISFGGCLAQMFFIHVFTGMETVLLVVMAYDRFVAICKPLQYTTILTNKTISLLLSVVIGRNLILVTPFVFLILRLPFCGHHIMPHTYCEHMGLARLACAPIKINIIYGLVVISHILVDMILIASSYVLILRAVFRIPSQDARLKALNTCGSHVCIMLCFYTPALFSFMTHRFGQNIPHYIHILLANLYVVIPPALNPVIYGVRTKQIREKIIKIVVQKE

MOR40-4 (S83) = conditions: ref Malnic et al., 1999; cited from earlier work
MOR174-9 (mOR-EG) [3] = molecular target: T1, MOR174-9 (mOR-EG); conditions: ref Abaffy et al., 2006; cited from earlier work

Structure (SMILES) | activation (MOR23-1) | activation (MOR32-11) | activation at 3 µM (MOR32-11) | activation at 10 µM (MOR32-11) | activation at 30 µM (MOR32-11) | also measured
COc1cc(C=O)ccc1O [vanillin] | – | – | – | – | – | Response of oocytes expressing Gαolf and CFTR, but no receptor [1]: do not respond; Response of MOR174-9 to odorant (MOR174-9 (mOR-EG) [2]): responds
CCCCCCCC=O [Octanal] | 198 ± 27% | 22 ± 6% | 0% | 0% | 0% | activation at 3 µM (MOR23-1): 35 ± 5%; activation at 10 µM (MOR23-1): 76 ± 13%; activation at 30 µM (MOR23-1): 107 ± 7%
CCCCCCCCCCCO [Undecanol] | 0% | 6 ± 2% | – | – | – | –
O=C(O)CCCCCCCCCCCBr [12-Bromo-dodecanoic acid] | 0% | 6 ± 2% | – | – | – | –
CC(C)=CCC/C(C)=C/CO [geraniol] | – | – | – | – | – | Response of MOR174-9 to odorant (MOR174-9 (mOR-EG) [2]): does not respond
CCCCCCCCO [Octanol] | 100 ± 6% | 0% | – | – | – | activation at 10 µM (MOR23-1): 23 ± 2%; activation at 30 µM (MOR23-1): 68 ± 13%
CCCCCCCCCO [nonanol] | – | – | – | – | – | Response of MOR40-4 (S83) to odorant (previously shown) (MOR40-4 (S83)): respond
CCCCCCCCC(=O)O [Nonanoic acid] | 100% | 100% | 0% | 25 ± 4% | 61 ± 8% | Response of MOR40-4 (S83) to odorant (previously shown) (MOR40-4 (S83)): respond; activation at 3 µM (MOR23-1): 0%; activation at 10 µM (MOR23-1): 11 ± 4%; activation at 30 µM (MOR23-1): 48 ± 8%
CCCCCCCCCCCC=O [Dodecanal] | 0% | 25 ± 3% | 0% | 0% | 0% | –
O=C(O)CCCCCCCCCBr [10-Bromo-decanoic acid, 10-bromodecanoic acid] | 0% | 60 ± 4% | 0% | 0% | 0% | –
O=C(O)CCCCCCCBr [8-Bromo-octanoic acid, 8-bromooctanoic acid] | 32 ± 6% | 0% | – | – | – | Response of MOR40-4 (S83) to odorant (previously shown) (MOR40-4 (S83)): respond; activation at 3 µM (MOR23-1): 0%; activation at 10 µM (MOR23-1): 0%; activation at 30 µM (MOR23-1): 43 ± 8%
CCCCCCCCCCC(=O)O [Undecanoic acid] | 0% | 98 ± 22% | 0% | 0% | 26 ± 8% | –
CCCCCCCCCC(=O)O [Decanoic acid] | 0% | 122 ± 8% | 0% | 13 ± 3% | 0% | –
C/C=C/c1ccc(OC)c(OC)c1 [methylisoeugenol] | – | – | – | – | – | Antagonism of the response to eugenol of MOR174-9 expressed in oocytes (MOR174-9 (mOR-EG) [3]): can antagonize
C=C(C)[C@@H]1CC=C(C)C(=O)C1 [(−) carvone] | – | – | – | – | – | Response of MOR174-9 to odorant (MOR174-9 (mOR-EG) [2]): does not respond
COc1ccccc1O [guaiacol] | – | – | – | – | – | Response of MOR174-9 to odorant (MOR174-9 (mOR-EG) [2]): does not respond
CCCCCCCCCC=O [Decanal] | 0% | 23 ± 5% | 0% | 0% | 0% | –
CCOc1cc(C=O)ccc1O [ethyl vanillin] | – | – | – | – | – | Response of oocytes expressing Gαolf and CFTR, but no receptor [1]: do not respond; Response of MOR174-9 to odorant (MOR174-9 (mOR-EG) [2]): responds
C=CCc1ccc(O)c(OC)c1 [eugenol] | – | – | – | – | – | Response of oocytes expressing Gαolf and CFTR, but no receptor [1]: do not respond; Response of MOR174-9 to odorant (MOR174-9 (mOR-EG) [2]): responds
CCCCCCCCCCCC(=O)O [Dodecanoic acid] | – | – | 0% | 0% | 0% | –
O=C(O)CCCCCCCCCCBr [11-Bromo-undecanoic acid] | 0% | 27 ± 10% | 0% | 0% | 0% | –
CCCCCCCCCCC=O [Undecanal] | 0% | 16 ± 3% | 0% | 0% | 0% | –
CCCCCCCCC=O [Nonanal] | 0% | 32 ± 6% | 0% | 0% | 0% | –
CCCCCCCC(=O)O [Octanoic acid] | 178 ± 29% | 76 ± 6% | 0% | 27 ± 7% | 83 ± 14% | Response of MOR40-4 (S83) to odorant (previously shown) (MOR40-4 (S83)): respond; activation at 3 µM (MOR23-1): 70 ± 11%; activation at 10 µM (MOR23-1): 112 ± 17%; activation at 30 µM (MOR23-1): 158 ± 12%
CCCCCCC(=O)O [Heptanoic acid] | 64 ± 10% | 35 ± 6% | 0% | 13 ± 5% | 40 ± 12% | activation at 3 µM (MOR23-1): 0%; activation at 10 µM (MOR23-1): 10 ± 3%; activation at 30 µM (MOR23-1): 17 ± 4%; Saturation of dose-response at MOR32-11 (MOR32-11; up to a concentration of 1 mM, data not shown): failed to saturate
C=C(C)[C@H]1CC=C(C)C(=O)C1 [(+) carvone] | – | – | – | – | – | Response of MOR174-9 to odorant (MOR174-9 (mOR-EG) [2]): does not respond
O=C(O)CCCCCCCCCC(=O)O [Undecanedioic acid] | 0% | 0% | – | – | – | –
CCCCO [butanol] | – | – | – | – | – | Response of MOR174-9 to odorant (MOR174-9 (mOR-EG) [2]): does not respond
O=C(O)CCCCCBr [6-Bromo-hexanoic acid, 6-bromohexanoic acid] | 61 ± 7% | 0% | – | – | – | activation at 3 µM (MOR23-1): 0%; activation at 10 µM (MOR23-1): 0%; activation at 30 µM (MOR23-1): 22 ± 6%
